Results from ChEMBL document CHEMBL1145962, “Structure-based de novo design, synthesis, and biological evaluation of non-azole inhibitors specific for lanosterol 14alpha-demethylase of fungi” (2003).
Converted amounts (≈) assume the structure as drawn.

Experiments:
Type in all cases: functional
[1] = test system: Microsporum canis; experiment: In vitro antifungal activity against Microsporum canis
Summary of the method: (§1)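 Dermatophytes tested by NCCLS serial dilution in 96-well plates, in RPMI 1640 with 0.165 M MOPS. Compounds were prepared in DMSO and diluted in medium. Incubation was at 28 °C with reading at 7 days. MIC is the lowest concentration giving turbidity at ≤80% inhibition of control growth.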

[2] = test system: Cryptococcus neoformans; experiment: In vitro antifungal activity against Cryptococcus neoformans
Summary of the method: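 Microdilution MIC per NCCLS in MOPS (0.165 M)-buffered RPMI 1640. DMSO solutions were serially diluted in growth medium. Incubated at 35 °C as a yeast, with growth read at 72 h.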

[3] = test system: Candida parapsilosis; experiment: In vitro antifungal activity against Candida parapsilosis; conditions: Lodderomyces parapsilosis
Summary of the method: (§2)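 NCCLS broth serial dilution in 96-well plates with RPMI 1640 buffered with 0.165 M MOPS. Compounds were dissolved in DMSO and diluted in medium. Yeasts were incubated at 35 °C and read at 24 h. MIC is the lowest concentration giving turbidity at ≤80% inhibition versus the growth control.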

[4] = test system: Aspergillus fumigatus; experiment: In vitro antifungal activity against Aspergillus fumigatus
Summary of the method: (§3)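 Filamentous fungi were tested by NCCLS microdilution in RPMI 1640 buffered with 0.165 M MOPS. DMSO-dissolved compounds were serially diluted in medium. MIC was read at 7 days as the lowest concentration with turbidity at ≤80% inhibition versus the drug-free control.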

[5] = test system: Sporothrix schenckii; experiment: In vitro antifungal activity against Sporothrix schenck ii; summary of the method: as §3
[6] = test system: Fonsecaea pedrosoi; experiment: In vitro antifungal activity against Fonsecaea pedrosoi; summary of the method: as §3
[7] = test system: Trichophyton rubrum; experiment: In vitro antifungal activity against Trichophyton rubrum; summary of the method: as §1
[8] = test system: Candida albicans; experiment: In vitro antifungal activity against Candida albicans; summary of the method: as §2

## CCCCCC1(C)C/C(=N/O)c2ccc(O)cc2O1 (stereo not drawn)
[1]
  MIC: 5 µg/mL (≈ 19 µM)
[2]
  MIC: 40 µg/mL (≈ 152 µM)
[3]
  MIC: 40 µg/mL (≈ 152 µM)
[4]
  MIC: 80 µg/mL (≈ 304 µM)
[5]
  MIC: 40 µg/mL (≈ 152 µM)
[6]
  MIC: 40 µg/mL (≈ 152 µM)
[7]
  MIC: 5 µg/mL (≈ 19 µM)
[8]
  MIC: 160 µg/mL (≈ 608 µM)

## COc1ccc2c(c1)OC(C)(CCC=C(C)C)C=C2 (stereo not drawn)
[1]
  MIC: 80 µg/mL (≈ 310 µM)
[2]
  MIC: > 320 µg/mL
[3]
  MIC: > 320 µg/mL
[4]
  MIC: > 320 µg/mL
[5]
  MIC: 320 µg/mL (≈ 1240 µM)
[6]
  MIC: > 320 µg/mL
[7]
  MIC: 40 µg/mL (≈ 155 µM)
[8]
  MIC: > 320 µg/mL

## CCCCCCCC1(C)CC(O)c2ccc(O)cc2O1 (stereo not drawn)
[1]
  MIC: 2.5 µg/mL (≈ 8.98 µM)
[2]
  MIC: 40 µg/mL (≈ 144 µM)
[3]
  MIC: 20 µg/mL (≈ 71.8 µM)
[4]
  MIC: 80 µg/mL (≈ 287 µM)
[5]
  MIC: 40 µg/mL (≈ 144 µM)
[6]
  MIC: 80 µg/mL (≈ 287 µM)
[7]
  MIC: 20 µg/mL (≈ 71.8 µM)
[8]
  MIC: 40 µg/mL (≈ 144 µM)

## CCCCCCCCCC1(C)CC(=O)c2ccc(O)cc2O1 (stereo not drawn)
[1]
  MIC: 80 µg/mL (≈ 263 µM)
[2]
  MIC: > 320 µg/mL
[3]
  MIC: > 320 µg/mL
[4]
  MIC: 80 µg/mL (≈ 263 µM)
[5]
  MIC: > 320 µg/mL
[6]
  MIC: > 320 µg/mL
[7]
  MIC: > 320 µg/mL
[8]
  MIC: > 320 µg/mL

## CCCCCC1(C)CC(=O)c2ccc(O)cc2O1 (stereo not drawn)
[1]
  MIC: 40 µg/mL (≈ 161 µM)
[2]
  MIC: 160 µg/mL (≈ 644 µM)
[3]
  MIC: 160 µg/mL (≈ 644 µM)
[4]
  MIC: 160 µg/mL (≈ 644 µM)
[5]
  MIC: 80 µg/mL (≈ 322 µM)
[6]
  MIC: 80 µg/mL (≈ 322 µM)
[7]
  MIC: 20 µg/mL (≈ 80.5 µM)
[8]
  MIC: 320 µg/mL (≈ 1290 µM)

## CCCCCCCC1(C)CC(O)c2ccc(OC)cc2O1 (stereo not drawn)
[1]
  MIC: 80 µg/mL (≈ 274 µM)
[2]
  MIC: 80 µg/mL (≈ 274 µM)
[3]
  MIC: 160 µg/mL (≈ 547 µM)
[4]
  MIC: 80 µg/mL (≈ 274 µM)
[5]
  MIC: 40 µg/mL (≈ 137 µM)
[6]
  MIC: 160 µg/mL (≈ 547 µM)
[7]
  MIC: 80 µg/mL (≈ 274 µM)
[8]
  MIC: 320 µg/mL (≈ 1090 µM)

## OC(Cn1cncn1)(Cn1cncn1)c1ccc(F)cc1F [FLUCONAZOLE]
[1]
  MIC: 0.5 µg/mL (≈ 1.63 µM)
[2]
  MIC: 32 µg/mL (≈ 104 µM)
[3]
  MIC: 8 µg/mL (≈ 26.1 µM)
[4]
  MIC: 16 µg/mL (≈ 52.2 µM)
[5]
  MIC: 0.25 µg/mL (≈ 0.816 µM)
[6]
  MIC: 64 µg/mL (≈ 209 µM)
[7]
  MIC: 0.5 µg/mL (≈ 1.63 µM)
[8]
  MIC: 4 µg/mL (≈ 13.1 µM)

## CC(C)=CCCC1(C)CC(=O)c2ccc(O)cc2O1 (stereo not drawn)
[1]
  MIC: 40 µg/mL (≈ 154 µM)
[2]
  MIC: 160 µg/mL (≈ 615 µM)
[3]
  MIC: 80 µg/mL (≈ 307 µM)
[4]
  MIC: 80 µg/mL (≈ 307 µM)
[5]
  MIC: 160 µg/mL (≈ 615 µM)
[6]
  MIC: 160 µg/mL (≈ 615 µM)
[7]
  MIC: 80 µg/mL (≈ 307 µM)
[8]
  MIC: 160 µg/mL (≈ 615 µM)

## CC(C)=CCCC1(C)C/C(=N/O)c2ccc(O)cc2O1 (stereo not drawn)
[1]
  MIC: 2.5 µg/mL (≈ 9.08 µM)
[2]
  MIC: 40 µg/mL (≈ 145 µM)
[3]
  MIC: 40 µg/mL (≈ 145 µM)
[4]
  MIC: 40 µg/mL (≈ 145 µM)
[5]
  MIC: 40 µg/mL (≈ 145 µM)
[6]
  MIC: 20 µg/mL (≈ 72.6 µM)
[7]
  MIC: 5 µg/mL (≈ 18.2 µM)
[8]
  MIC: 80 µg/mL (≈ 291 µM)

## CCCCCCCC1(C)C/C(=N/O)c2ccc(O)cc2O1 (stereo not drawn)
[1]
  MIC: 0.625 µg/mL (≈ 2.14 µM)
[2]
  MIC: 20 µg/mL (≈ 68.6 µM)
[3]
  MIC: 20 µg/mL (≈ 68.6 µM)
[4]
  MIC: 10 µg/mL (≈ 34.3 µM)
[5]
  MIC: 10 µg/mL (≈ 34.3 µM)
[6]
  MIC: 40 µg/mL (≈ 137 µM)
[7]
  MIC: 2.5 µg/mL (≈ 8.58 µM)
[8]
  MIC: 40 µg/mL (≈ 137 µM)

## CCCCCCCC1(C)CC(=O)c2ccc(O)cc2O1 (stereo not drawn)
[1]
  MIC: 80 µg/mL (≈ 289 µM)
[2]
  MIC: 80 µg/mL (≈ 289 µM)
[3]
  MIC: 160 µg/mL (≈ 579 µM)
[4]
  MIC: 160 µg/mL (≈ 579 µM)
[5]
  MIC: 40 µg/mL (≈ 145 µM)
[6]
  MIC: 80 µg/mL (≈ 289 µM)
[7]
  MIC: 40 µg/mL (≈ 145 µM)
[8]
  MIC: 160 µg/mL (≈ 579 µM)

## CCCCCCCC1(C)C=Cc2ccc(OC)cc2O1 (stereo not drawn)
[1]
  MIC: 320 µg/mL (≈ 1170 µM)
[2]
  MIC: > 320 µg/mL
[3]
  MIC: > 320 µg/mL
[4]
  MIC: > 320 µg/mL
[5]
  MIC: > 320 µg/mL
[6]
  MIC: > 320 µg/mL
[7]
  MIC: > 320 µg/mL
[8]
  MIC: > 320 µg/mL

## CCCCCCCC1(C)CC(=O)c2ccc(OC)cc2O1 (stereo not drawn)
[1]
  MIC: 40 µg/mL (≈ 138 µM)
[2]
  MIC: > 320 µg/mL
[3]
  MIC: 320 µg/mL (≈ 1100 µM)
[4]
  MIC: > 320 µg/mL
[5]
  MIC: 40 µg/mL (≈ 138 µM)
[6]
  MIC: > 320 µg/mL
[7]
  MIC: 320 µg/mL (≈ 1100 µM)
[8]
  MIC: > 320 µg/mL

## CCCCCC1(C)CC(O)c2ccc(OC)cc2O1 (stereo not drawn)
[1]
  MIC: 20 µg/mL (≈ 75.7 µM)
[2]
  MIC: 160 µg/mL (≈ 605 µM)
[3]
  MIC: 160 µg/mL (≈ 605 µM)
[4]
  MIC: 80 µg/mL (≈ 303 µM)
[5]
  MIC: > 320 µg/mL
[6]
  MIC: > 320 µg/mL
[7]
  MIC: 20 µg/mL (≈ 75.7 µM)
[8]
  MIC: 320 µg/mL (≈ 1210 µM)

## CC(C)=CCCC1(C)CC(O)c2ccc(O)cc2O1 (stereo not drawn)
[1]
  MIC: 10 µg/mL (≈ 38.1 µM)
[2]
  MIC: 160 µg/mL (≈ 610 µM)
[3]
  MIC: 80 µg/mL (≈ 305 µM)
[4]
  MIC: 160 µg/mL (≈ 610 µM)
[5]
  MIC: 80 µg/mL (≈ 305 µM)
[6]
  MIC: 160 µg/mL (≈ 610 µM)
[7]
  MIC: 80 µg/mL (≈ 305 µM)
[8]
  MIC: 80 µg/mL (≈ 305 µM)

## COc1ccc2c(c1)OC(C)(CCC=C(C)C)CC2O (stereo not drawn)
[1]
  MIC: 160 µg/mL (≈ 579 µM)
[2]
  MIC: 160 µg/mL (≈ 579 µM)
[3]
  MIC: 160 µg/mL (≈ 579 µM)
[4]
  MIC: 160 µg/mL (≈ 579 µM)
[5]
  MIC: 320 µg/mL (≈ 1160 µM)
[6]
  MIC: 320 µg/mL (≈ 1160 µM)
[7]
  MIC: 160 µg/mL (≈ 579 µM)
[8]
  MIC: > 320 µg/mL

## CCCCCC1(C)CC(=O)c2ccc(OC)cc2O1 (stereo not drawn)
[1]
  MIC: 80 µg/mL (≈ 305 µM)
[2]
  MIC: > 320 µg/mL
[3]
  MIC: > 320 µg/mL
[4]
  MIC: 160 µg/mL (≈ 610 µM)
[5]
  MIC: > 320 µg/mL
[6]
  MIC: > 320 µg/mL
[7]
  MIC: > 320 µg/mL
[8]
  MIC: > 320 µg/mL

## CCCCCC1(C)C=Cc2ccc(OC)cc2O1 (stereo not drawn)
[1]
  MIC: 320 µg/mL (≈ 1300 µM)
[2]
  MIC: 320 µg/mL (≈ 1300 µM)
[3]
  MIC: > 320 µg/mL
[4]
  MIC: > 320 µg/mL
[5]
  MIC: > 320 µg/mL
[6]
  MIC: > 320 µg/mL
[7]
  MIC: > 320 µg/mL
[8]
  MIC: > 320 µg/mL

## CCCCCC1(C)CC(O)c2ccc(O)cc2O1 (stereo not drawn)
[1]
  MIC: 10 µg/mL (≈ 39.9 µM)
[2]
  MIC: 80 µg/mL (≈ 320 µM)
[3]
  MIC: 40 µg/mL (≈ 160 µM)
[4]
  MIC: 80 µg/mL (≈ 320 µM)
[5]
  MIC: 20 µg/mL (≈ 79.9 µM)
[6]
  MIC: 40 µg/mL (≈ 160 µM)
[7]
  MIC: 20 µg/mL (≈ 79.9 µM)
[8]
  MIC: 160 µg/mL (≈ 639 µM)

## COc1ccc2c(c1)OC(C)(CCC=C(C)C)CC2=O (stereo not drawn)
[1]
  MIC: 80 µg/mL (≈ 292 µM)
[2]
  MIC: > 320 µg/mL
[3]
  MIC: > 320 µg/mL
[4]
  MIC: 160 µg/mL (≈ 583 µM)
[5]
  MIC: 320 µg/mL (≈ 1170 µM)
[6]
  MIC: > 320 µg/mL
[7]
  MIC: > 320 µg/mL
[8]
  MIC: > 320 µg/mL

## CC(C)CC1(C)CC(=O)c2ccc(O)cc2O1 (stereo not drawn)
[1]
  MIC: 40 µg/mL (≈ 171 µM)
[2]
  MIC: 320 µg/mL (≈ 1370 µM)
[3]
  MIC: 320 µg/mL (≈ 1370 µM)
[4]
  MIC: 160 µg/mL (≈ 683 µM)
[5]
  MIC: 320 µg/mL (≈ 1370 µM)
[6]
  MIC: 160 µg/mL (≈ 683 µM)
[7]
  MIC: 160 µg/mL (≈ 683 µM)
[8]
  MIC: > 320 µg/mL
